Several values for one entry are separate records, joined by “and”; a condition that tells them apart may be missing. Identical values can stand only once.
These molecules were tested on HEK-293T (assay: Multiplex assay against HEK293T). Details: human, 12 h, 1 µM, compound concentration 1 uM.
Type: toxicity, cell-based
Summary of the method: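 Imaging took place on a CQ1 microscope at 37°C and 5% CO2 once compound had been added to live cells stained at seeding with Hoechst33342, BioTracker Green Microtubule Cytoskeleton Dye, MitoTracker Red and Annexin V Alexa Fluor 680. CellPathfinder machine-learning gating classed cells as Hoechst high-intensity objects or normal cells, classed normal cells as having healthy, pyknosed or fragmented nuclei, and classed pyknosed cells as mitotic or apoptotic. Tubulin, mitochondrial-mass and membrane-permeability phenotypes are per cents of the healthy-nucleus cells.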

SMILES | Population Apoptotic (%) | Population Fragmented Nuclei (%) | Population Healthy Nuclei (%) | Population Hoechst High Intensity Objects (%) | Population Membrane Permeable-Phenotype (%) | Population Mitochondria Different-Phenotype (%) | Population Mitotic Cells (%) | Population Normal (%) | Population Pyknosed Nuclei (%) | Population Tubulin-Different-Phenotype (%)
Nc1nc(CC(=O)Nc2ccc(CCNC[C@H](O)c3ccccc3)cc2)cs1 [MIRABEGRON] | 22% and 55% | 5% and 8% | 84% and 80% | 5% | 0% | 45% and 56% | 77% and 44% | 94% | 10% and 11% | 19%
COc1ccc2c(c1OCc1ccccc1)C[C@@H](C(=O)O)N(C(=O)C(c1ccccc1)c1ccccc1)C2 [OLODANRIGAN] | 39% and 43% | 6% and 7% | 82% and 81% | 7% | 0% | 44% and 48% | 60% and 56% | 92% | 11% and 10% | 21% and 17%
Cc1cc(NC(=O)NCCN2CCC(O)(Cc3ccccc3)CC2)c2ccccc2n1 [PALOSURAN] | 36% and 48% | 7% and 9% | 77% and 81% | 6% and 9% | 0% | 42% and 57% | 63% and 52% | 93% and 90% | 14% and 8% | 25% and 26%

Same assay, conditions: human, 12 h, 1 µM, compound concentration 1 uM

SMILES | Total Cell Count
Nc1nc(CC(=O)Nc2ccc(CCNC[C@H](O)c3ccccc3)cc2)cs1 [MIRABEGRON] | 455 and 332
COc1ccc2c(c1OCc1ccccc1)C[C@@H](C(=O)O)N(C(=O)C(c1ccccc1)c1ccccc1)C2 [OLODANRIGAN] | 419 and 409
Cc1cc(NC(=O)NCCN2CCC(O)(Cc3ccccc3)CC2)c2ccccc2n1 [PALOSURAN] | 373 and 326

Same assay, conditions: human, 12 h, 10 µM, compound concentration 10 uM

SMILES | Population Apoptotic (%) | Population Fragmented Nuclei (%) | Population Healthy Nuclei (%) | Population Hoechst High Intensity Objects (%) | Population Membrane Permeable-Phenotype (%) | Population Mitochondria Different-Phenotype (%) | Population Mitotic Cells (%) | Population Normal (%) | Population Pyknosed Nuclei (%) | Population Tubulin-Different-Phenotype (%)
Nc1nc(CC(=O)Nc2ccc(CCNC[C@H](O)c3ccccc3)cc2)cs1 [MIRABEGRON] | 32% and 44% | 5% and 11% | 77% and 74% | 7% and 8% | 0% | 51% and 64% | 67% and 56% | 92% and 91% | 17% and 14% | 41% and 29%
COc1ccc2c(c1OCc1ccccc1)C[C@@H](C(=O)O)N(C(=O)C(c1ccccc1)c1ccccc1)C2 [OLODANRIGAN] | 45% and 44% | 6% and 4% | 81% and 83% | 6% and 3% | 0% | 42% and 58% | 54% and 55% | 93% and 96% | 12% | 35% and 27%
Cc1cc(NC(=O)NCCN2CCC(O)(Cc3ccccc3)CC2)c2ccccc2n1 [PALOSURAN] | 38% and 61% | 5% | 81% and 75% | 8% | 0% | 53% and 76% | 61% and 38% | 91% | 12% and 18% | 41% and 42%

Same assay, conditions: human, 12 h, 10 µM, compound concentration 10 uM

SMILES | Total Cell Count
Nc1nc(CC(=O)Nc2ccc(CCNC[C@H](O)c3ccccc3)cc2)cs1 [MIRABEGRON] | 423 and 388
COc1ccc2c(c1OCc1ccccc1)C[C@@H](C(=O)O)N(C(=O)C(c1ccccc1)c1ccccc1)C2 [OLODANRIGAN] | 389 and 368
Cc1cc(NC(=O)NCCN2CCC(O)(Cc3ccccc3)CC2)c2ccccc2n1 [PALOSURAN] | 461 and 346

Same assay, conditions: human, 24 h, 1 µM, compound concentration 1 uM

SMILES | Population Apoptotic (%) | Population Fragmented Nuclei (%) | Population Healthy Nuclei (%) | Population Hoechst High Intensity Objects (%) | Population Membrane Permeable-Phenotype (%) | Population Mitochondria Different-Phenotype (%) | Population Mitotic Cells (%) | Population Normal (%) | Population Pyknosed Nuclei (%) | Population Tubulin-Different-Phenotype (%)
Nc1nc(CC(=O)Nc2ccc(CCNC[C@H](O)c3ccccc3)cc2)cs1 [MIRABEGRON] | 28% and 27% | 10% and 8% | 80% and 83% | 2% and 3% | 0% | 30% and 41% | 71% and 72% | 97% and 96% | 9% and 7% | 14% and 13%
COc1ccc2c(c1OCc1ccccc1)C[C@@H](C(=O)O)N(C(=O)C(c1ccccc1)c1ccccc1)C2 [OLODANRIGAN] | 46% and 19% | 11% and 10% | 78% and 81% | 3% and 6% | 0% and 1% | 24% and 30% | 53% and 80% | 96% and 93% | 10% and 8% | 15% and 14%
Cc1cc(NC(=O)NCCN2CCC(O)(Cc3ccccc3)CC2)c2ccccc2n1 [PALOSURAN] | 17% and 46% | 9% and 10% | 78% and 76% | 6% and 4% | 0% | 24% and 45% | 82% and 53% | 93% and 95% | 11% and 13% | 19% and 14%

Same assay, conditions: human, 24 h, 1 µM, compound concentration 1 uM

SMILES | Total Cell Count
Nc1nc(CC(=O)Nc2ccc(CCNC[C@H](O)c3ccccc3)cc2)cs1 [MIRABEGRON] | 635 and 390
COc1ccc2c(c1OCc1ccccc1)C[C@@H](C(=O)O)N(C(=O)C(c1ccccc1)c1ccccc1)C2 [OLODANRIGAN] | 614 and 521
Cc1cc(NC(=O)NCCN2CCC(O)(Cc3ccccc3)CC2)c2ccccc2n1 [PALOSURAN] | 511 and 343

Same assay, conditions: human, 24 h, 10 µM, compound concentration 10 uM

SMILES | Population Apoptotic (%) | Population Fragmented Nuclei (%) | Population Healthy Nuclei (%) | Population Hoechst High Intensity Objects (%) | Population Membrane Permeable-Phenotype (%) | Population Mitochondria Different-Phenotype (%) | Population Mitotic Cells (%) | Population Normal (%) | Population Pyknosed Nuclei (%) | Population Tubulin-Different-Phenotype (%)
Nc1nc(CC(=O)Nc2ccc(CCNC[C@H](O)c3ccccc3)cc2)cs1 [MIRABEGRON] | 31% and 35% | 8% and 9% | 77% and 82% | 4% and 5% | 0% | 32% and 49% | 68% and 64% | 95% and 94% | 13% and 7% | 23%
COc1ccc2c(c1OCc1ccccc1)C[C@@H](C(=O)O)N(C(=O)C(c1ccccc1)c1ccccc1)C2 [OLODANRIGAN] | 40% and 43% | 7% and 10% | 78% and 79% | 6% | 0% | 34% and 57% | 59% and 56% | 93% | 13% and 9% | 32% and 28%
Cc1cc(NC(=O)NCCN2CCC(O)(Cc3ccccc3)CC2)c2ccccc2n1 [PALOSURAN] | 35% and 51% | 8% and 7% | 79% and 83% | 4% and 6% | 0% | 43% and 64% | 64% and 48% | 95% and 93% | 11% and 9% | 32% and 26%

Same assay, conditions: human, 24 h, 10 µM, compound concentration 10 uM

SMILES | Total Cell Count
Nc1nc(CC(=O)Nc2ccc(CCNC[C@H](O)c3ccccc3)cc2)cs1 [MIRABEGRON] | 552 and 524
COc1ccc2c(c1OCc1ccccc1)C[C@@H](C(=O)O)N(C(=O)C(c1ccccc1)c1ccccc1)C2 [OLODANRIGAN] | 456 and 414
Cc1cc(NC(=O)NCCN2CCC(O)(Cc3ccccc3)CC2)c2ccccc2n1 [PALOSURAN] | 598 and 396

Same assay, conditions: human, 48 h, 1 µM, compound concentration 1 uM

SMILES | Population Apoptotic (%) | Population Fragmented Nuclei (%) | Population Healthy Nuclei (%) | Population Hoechst High Intensity Objects (%) | Population Membrane Permeable-Phenotype (%) | Population Mitochondria Different-Phenotype (%) | Population Mitotic Cells (%) | Population Normal (%) | Population Pyknosed Nuclei (%) | Population Tubulin-Different-Phenotype (%)
Nc1nc(CC(=O)Nc2ccc(CCNC[C@H](O)c3ccccc3)cc2)cs1 [MIRABEGRON] | 18% and 28% | 13% and 17% | 80% and 76% | 1% and 0% | 1% | 14% and 21% | 81% and 71% | 98% and 99% | 5% | 10%
COc1ccc2c(c1OCc1ccccc1)C[C@@H](C(=O)O)N(C(=O)C(c1ccccc1)c1ccccc1)C2 [OLODANRIGAN] | 26% and 22% | 13% and 15% | 80% and 79% | 2% | 0% | 15% and 18% | 73% and 77% | 97% | 5% | 11% and 10%
Cc1cc(NC(=O)NCCN2CCC(O)(Cc3ccccc3)CC2)c2ccccc2n1 [PALOSURAN] | 19% and 32% | 15% and 13% | 79% and 81% | 3% | 1% and 0% | 16% and 24% | 80% and 67% | 96% | 5% | 12% and 15%

Same assay, conditions: human, 48 h, 1 µM, compound concentration 1 uM

SMILES | Total Cell Count
Nc1nc(CC(=O)Nc2ccc(CCNC[C@H](O)c3ccccc3)cc2)cs1 [MIRABEGRON] | 1141 and 662
COc1ccc2c(c1OCc1ccccc1)C[C@@H](C(=O)O)N(C(=O)C(c1ccccc1)c1ccccc1)C2 [OLODANRIGAN] | 1083 and 818
Cc1cc(NC(=O)NCCN2CCC(O)(Cc3ccccc3)CC2)c2ccccc2n1 [PALOSURAN] | 938 and 552

Same assay, conditions: human, 48 h, 10 µM, compound concentration 10 uM

SMILES | Population Apoptotic (%) | Population Fragmented Nuclei (%) | Population Healthy Nuclei (%) | Population Hoechst High Intensity Objects (%) | Population Membrane Permeable-Phenotype (%) | Population Mitochondria Different-Phenotype (%) | Population Mitotic Cells (%) | Population Normal (%) | Population Pyknosed Nuclei (%) | Population Tubulin-Different-Phenotype (%)
Nc1nc(CC(=O)Nc2ccc(CCNC[C@H](O)c3ccccc3)cc2)cs1 [MIRABEGRON] | 26% and 28% | 12% | 78% and 80% | 3% and 2% | 0% | 25% and 30% | 73% and 71% | 96% and 97% | 8% and 6% | 16% and 15%
COc1ccc2c(c1OCc1ccccc1)C[C@@H](C(=O)O)N(C(=O)C(c1ccccc1)c1ccccc1)C2 [OLODANRIGAN] | 32% and 39% | 12% | 78% and 80% | 5% and 6% | 0% | 22% and 32% | 67% and 60% | 94% and 93% | 8% and 7% | 15% and 18%
Cc1cc(NC(=O)NCCN2CCC(O)(Cc3ccccc3)CC2)c2ccccc2n1 [PALOSURAN] | 29% and 41% | 15% and 9% | 75% and 84% | 5% and 4% | 0% | 34% and 42% | 70% and 58% | 94% and 95% | 8% and 6% | 17% and 19%

Same assay, conditions: human, 48 h, 10 µM, compound concentration 10 uM

SMILES | Total Cell Count
Nc1nc(CC(=O)Nc2ccc(CCNC[C@H](O)c3ccccc3)cc2)cs1 [MIRABEGRON] | 818 and 750
COc1ccc2c(c1OCc1ccccc1)C[C@@H](C(=O)O)N(C(=O)C(c1ccccc1)c1ccccc1)C2 [OLODANRIGAN] | 659 and 534
Cc1cc(NC(=O)NCCN2CCC(O)(Cc3ccccc3)CC2)c2ccccc2n1 [PALOSURAN] | 874 and 570
